Laboratory results taken from ChEMBL document CHEMBL4814044, “Design and synthesis, biological evaluation of bis-(1,2,3- and 1,2,4)-triazole derivatives as potential antimicrobial and antifungal agents” (2021).
Activity calls are given as the source filed them. The calls are words filed in the database; no cut-off is given here.

Tests used:
Assay type in all cases: functional
Staphylococcus aureus = experiment: Antibacterial activity against Staphylococcus aureus MTCC 96 assessed as bacterial growth inhibition by microdilution method
Summary of the method: (§1)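 Broth microdilution against Gram-positive and Gram-negative strains. The endpoint is the minimal inhibitory concentration, in µg/ml.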

Pseudomonas aeruginosa = experiment: Antibacterial activity against Pseudomonas aeruginosa MTCC 424 assessed as bacterial growth inhibition by microdilution method; summary of the method: as §1
Bacillus subtilis = experiment: Antibacterial activity against Bacillus subtilis MTCC 441 assessed as bacterial growth inhibition by microdilution method; summary of the method: as §1
Escherichia coli = experiment: Antibacterial activity against Escherichia coli MTCC 443 assessed as bacterial growth inhibition by microdilution method; summary of the method: as §1
Saccharomyces cerevisiae [1] = experiment: Antifungal activity against Saccharomyces cerevisiae MTCC 1344 assessed as zone of inhibition at 15.9 uM incubated for 2 days by cross streak plate method; conditions: MTCC 1344, 48 h, time 2 day, read-out: IZ
Summary of the method: (§2)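 Fungal strain (A. niger MTCC 404 or S. cerevisiae MTCC 1344) was incubated with the compound for 2 days at 37 °C. Growth inhibition was then assessed by the cross streak plate method.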

Aspergillus niger [2] = experiment: Antifungal activity against Aspergillus niger MTCC 404 assessed as zone of inhibition at 23.9 uM incubated for 2 days by cross streak plate method; conditions: MTCC 404, 48 h, time 2 day, read-out: IZ; summary of the method: as §2
[3] = Antioxidant activity assessed as DPPH radical scavenging activity
Aspergillus niger [4] = experiment: Antifungal activity against Aspergillus niger MTCC 404 assessed as zone of inhibition at 15.9 uM incubated for 2 days by cross streak plate method; conditions: MTCC 404, 48 h, time 2 day, read-out: IZ; summary of the method: as §2
Saccharomyces cerevisiae [5] = experiment: Antifungal activity against Saccharomyces cerevisiae MTCC 1344 assessed as zone of inhibition at 31.8 uM incubated for 2 days by cross streak plate method; conditions: MTCC 1344, 48 h, time 2 day, read-out: IZ; summary of the method: as §2
Aspergillus niger [6] = experiment: Antifungal activity against Aspergillus niger MTCC 404 assessed as zone of inhibition at 31.8 uM incubated for 2 days by cross streak plate method; conditions: MTCC 404, 48 h, time 2 day, read-out: IZ; summary of the method: as §2
Saccharomyces cerevisiae [7] = experiment: Antifungal activity against Saccharomyces cerevisiae MTCC 1344 assessed as zone of inhibition at 23.9 uM incubated for 2 days by cross streak plate method; conditions: MTCC 1344, 48 h, time 2 day, read-out: IZ; summary of the method: as §2
Aspergillus niger [8] = experiment: Antifungal activity against Aspergillus niger MTCC 404 assessed as zone of inhibition at 27.5 uM incubated for 2 days by cross streak plate method; conditions: MTCC 404, 48 h, time 2 day, read-out: IZ; summary of the method: as §2
Aspergillus niger [9] = experiment: Antifungal activity against Aspergillus niger MTCC 404 assessed as zone of inhibition at 18.3 uM incubated for 2 days by cross streak plate method; conditions: MTCC 404, 48 h, time 2 day, read-out: IZ; summary of the method: as §2
Saccharomyces cerevisiae [10] = experiment: Antifungal activity against Saccharomyces cerevisiae MTCC 1344 assessed as zone of inhibition at 27.5 uM incubated for 2 days by cross streak plate method; conditions: MTCC 1344, 48 h, time 2 day, read-out: IZ; summary of the method: as §2
Saccharomyces cerevisiae [11] = experiment: Antifungal activity against Saccharomyces cerevisiae MTCC 1344 assessed as zone of inhibition at 36.6 uM incubated for 2 days by cross streak plate method; conditions: MTCC 1344, 48 h, time 2 day, read-out: IZ
Summary of the method: (§3)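 S. cerevisiae MTCC 1344 cultures were incubated for 2 days at 37 °C and then tested by the cross streak plate method.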

Saccharomyces cerevisiae [12] = experiment: Antifungal activity against Saccharomyces cerevisiae MTCC 1344 assessed as zone of inhibition at 18.3 uM incubated for 2 days by cross streak plate method; conditions: MTCC 1344, 48 h, time 2 day, read-out: IZ; summary of the method: as §2
Aspergillus niger [13] = experiment: Antifungal activity against Aspergillus niger MTCC 404 assessed as zone of inhibition at 36.6 uM incubated for 2 days by cross streak plate method; conditions: MTCC 404, 48 h, time 2 day, read-out: IZ; summary of the method: as §2
Aspergillus niger [14] = experiment: Antifungal activity against Aspergillus niger MTCC 404 assessed as zone of inhibition at 25.9 uM incubated for 2 days by cross streak plate method; conditions: MTCC 404, 48 h, time 2 day, read-out: IZ; summary of the method: as §2
Aspergillus niger [15] = experiment: Antifungal activity against Aspergillus niger MTCC 404 assessed as zone of inhibition at 34.5 uM incubated for 2 days by cross streak plate method; conditions: MTCC 404, 48 h, time 2 day, read-out: IZ; summary of the method: as §2
Saccharomyces cerevisiae [16] = experiment: Antifungal activity against Saccharomyces cerevisiae MTCC 1344 assessed as zone of inhibition at 17.2 uM incubated for 2 days by cross streak plate method; conditions: MTCC 1344, 48 h, time 2 day, read-out: IZ; summary of the method: as §2
Saccharomyces cerevisiae [17] = experiment: Antifungal activity against Saccharomyces cerevisiae MTCC 1344 assessed as zone of inhibition at 25.9 uM incubated for 2 days by cross streak plate method; conditions: MTCC 1344, 48 h, time 2 day, read-out: IZ; summary of the method: as §2
Saccharomyces cerevisiae [18] = experiment: Antifungal activity against Saccharomyces cerevisiae MTCC 1344 assessed as zone of inhibition at 34.5 uM incubated for 2 days by cross streak plate method; conditions: MTCC 1344, 48 h, time 2 day, read-out: IZ; summary of the method: as §3
Aspergillus niger [19] = experiment: Antifungal activity against Aspergillus niger MTCC 404 assessed as zone of inhibition at 17.2 uM incubated for 2 days by cross streak plate method; conditions: MTCC 404, 48 h, time 2 day, read-out: IZ; summary of the method: as §2
Aspergillus niger [20] = experiment: Antifungal activity against Aspergillus niger MTCC 404 assessed as zone of inhibition at 16 uM incubated for 2 days by cross streak plate method; conditions: MTCC 404, 48 h, time 2 day, read-out: IZ; summary of the method: as §2
Saccharomyces cerevisiae [21] = experiment: Antifungal activity against Saccharomyces cerevisiae MTCC 1344 assessed as zone of inhibition at 32.1 uM incubated for 2 days by cross streak plate method; conditions: MTCC 1344, 48 h, time 2 day, read-out: IZ; summary of the method: as §3
Saccharomyces cerevisiae [22] = experiment: Antifungal activity against Saccharomyces cerevisiae MTCC 1344 assessed as zone of inhibition at 16 uM incubated for 2 days by cross streak plate method; conditions: MTCC 1344, 48 h, time 2 day, read-out: IZ; summary of the method: as §2
Aspergillus niger [23] = experiment: Antifungal activity against Aspergillus niger MTCC 404 assessed as zone of inhibition at 32.1 uM incubated for 2 days by cross streak plate method; conditions: MTCC 404, 48 h, time 2 day, read-out: IZ; summary of the method: as §2
Aspergillus niger [24] = experiment: Antifungal activity against Aspergillus niger MTCC 404 assessed as zone of inhibition at 24 uM incubated for 2 days by cross streak plate method; conditions: MTCC 404, 48 h, time 2 day, read-out: IZ; summary of the method: as §2
Saccharomyces cerevisiae [25] = experiment: Antifungal activity against Saccharomyces cerevisiae MTCC 1344 assessed as zone of inhibition at 24 uM incubated for 2 days by cross streak plate method; conditions: MTCC 1344, 48 h, time 2 day, read-out: IZ; summary of the method: as §2

CC1(C)S[C@@H]2[C@H](NC(=O)[C@H](N)c3ccccc3)C(=O)N2[C@H]1C(=O)O [AMPICILLIN]
MIC (Staphylococcus aureus): 10 µg/mL
MIC (Pseudomonas aeruginosa): 10 µg/mL
MIC (Bacillus subtilis): 10 µg/mL
MIC (Escherichia coli): 3.9 µg/mL

O=C(CSc1nnc(-c2ccccc2OCc2cn(-c3ccc(Cl)cc3)nn2)n1Cc1ccccc1)c1ccc(Cl)cc1
zone of inhibition at 15.9 µM (Saccharomyces cerevisiae [1]): 2 mm
zone of inhibition at 23.9 µM (Aspergillus niger [2]): 2 mm
MIC (Staphylococcus aureus): 8 µg/mL
MIC (Pseudomonas aeruginosa): 8.2 µg/mL
Activity [3]: inactive
zone of inhibition at 15.9 µM (Aspergillus niger [4]): 2 mm
zone of inhibition at 31.8 µM (Saccharomyces cerevisiae [5]): 3 mm
MIC (Bacillus subtilis): 4 µg/mL
MIC (Escherichia coli): 8.5 µg/mL
zone of inhibition at 31.8 µM (Aspergillus niger [6]): 3 mm
zone of inhibition at 23.9 µM (Saccharomyces cerevisiae [7]): 2 mm

O=C(CSc1nnc(-c2ccccc2OCc2cn(-c3ccccc3)nn2)n1-c1ccccc1)c1ccccc1
zone of inhibition at 27.5 µM (Aspergillus niger [8]): 3 mm
zone of inhibition at 18.3 µM (Aspergillus niger [9]): 2.1 mm
zone of inhibition at 27.5 µM (Saccharomyces cerevisiae [10]): 2 mm
zone of inhibition at 36.6 µM (Saccharomyces cerevisiae [11]): 3 mm
MIC (Staphylococcus aureus): 9.8 µg/mL
MIC (Pseudomonas aeruginosa): 9.1 µg/mL
Activity [3]: inactive
MIC (Bacillus subtilis): 4.9 µg/mL
MIC (Escherichia coli): 9.8 µg/mL
zone of inhibition at 18.3 µM (Saccharomyces cerevisiae [12]): 1.5 mm
zone of inhibition at 36.6 µM (Aspergillus niger [13]): 3 mm

O=C(CSc1nnc(-c2ccccc2OCc2cn(-c3ccccc3)nn2)n1-c1ccccc1)c1ccc(Cl)cc1
zone of inhibition at 25.9 µM (Aspergillus niger [14]): 3 mm
zone of inhibition at 34.5 µM (Aspergillus niger [15]): 3 mm
zone of inhibition at 17.2 µM (Saccharomyces cerevisiae [16]): 2 mm
MIC (Staphylococcus aureus): 8.4 µg/mL
MIC (Pseudomonas aeruginosa): 7.9 µg/mL
Activity [3]: inactive
zone of inhibition at 25.9 µM (Saccharomyces cerevisiae [17]): 3 mm
MIC (Bacillus subtilis): 4 µg/mL
MIC (Escherichia coli): > 45.4 µg/mL
zone of inhibition at 34.5 µM (Saccharomyces cerevisiae [18]): 3 mm
zone of inhibition at 17.2 µM (Aspergillus niger [19]): 2.1 mm

O=C(Sc1nnc(-c2ccccc2OCc2cn(-c3ccccc3)nn2)n1Cc1ccccc1)c1ccccc1
zone of inhibition at 27.5 µM (Aspergillus niger [8]): 6.8 mm
zone of inhibition at 18.3 µM (Aspergillus niger [9]): 5.5 mm
zone of inhibition at 27.5 µM (Saccharomyces cerevisiae [10]): 6.8 mm
zone of inhibition at 36.6 µM (Saccharomyces cerevisiae [11]): 6.7 mm
MIC (Staphylococcus aureus): 8.9 µg/mL
MIC (Pseudomonas aeruginosa): 8.7 µg/mL
Activity [3]: inactive
MIC (Bacillus subtilis): 4 µg/mL
MIC (Escherichia coli): 10 µg/mL
zone of inhibition at 18.3 µM (Saccharomyces cerevisiae [12]): 6 mm
zone of inhibition at 36.6 µM (Aspergillus niger [13]): 7 mm

O=C(CSc1nnc(-c2ccccc2OCc2cn(-c3ccccc3)nn2)n1Cc1ccccc1)c1cccc(Cl)c1
zone of inhibition at 15.9 µM (Saccharomyces cerevisiae [1]): 1.5 mm
zone of inhibition at 23.9 µM (Aspergillus niger [2]): 2 mm
MIC (Staphylococcus aureus): 8 µg/mL
MIC (Pseudomonas aeruginosa): 7.5 µg/mL
Activity [3]: inactive
zone of inhibition at 15.9 µM (Aspergillus niger [4]): 2 mm
zone of inhibition at 31.8 µM (Saccharomyces cerevisiae [5]): 3 mm
MIC (Bacillus subtilis): 4.1 µg/mL
MIC (Escherichia coli): > 40.8 µg/mL
zone of inhibition at 31.8 µM (Aspergillus niger [6]): 3 mm
zone of inhibition at 23.9 µM (Saccharomyces cerevisiae [7]): 2 mm

O=C(CSc1nnc(-c2ccccc2OCc2cn(-c3ccccc3)nn2)n1-c1ccccc1)c1ccc(Br)cc1
zone of inhibition at 16 µM (Aspergillus niger [20]): 1.5 mm
zone of inhibition at 32.1 µM (Saccharomyces cerevisiae [21]): 3 mm
zone of inhibition at 16 µM (Saccharomyces cerevisiae [22]): 2 mm
MIC (Staphylococcus aureus): 7.9 µg/mL
MIC (Pseudomonas aeruginosa): 7.5 µg/mL
Activity [3]: inactive
MIC (Bacillus subtilis): 4.1 µg/mL
MIC (Escherichia coli): 10 µg/mL
zone of inhibition at 32.1 µM (Aspergillus niger [23]): 3 mm
zone of inhibition at 24 µM (Aspergillus niger [24]): 2 mm
zone of inhibition at 24 µM (Saccharomyces cerevisiae [25]): 2 mm
